Values after ≈ are worked out from the molar mass of the structure shown.
Assays:
[1] = test system: Actinomyces viscosus; test: Chlorohexidine coefficient for Actinomyces viscosus M-100; assay type: functional
Method in brief: (§1)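 Hydroxylapatite-grown plaques were exposed once daily for 2 min to varying concentrations of agent until the organisms were killed. The highest level tested was 0.2% w/v for 5 days. Tests were run in duplicate. PBI is the concentration (mM) × duration (min) × frequency (days) needed for plaque kill. CC is the chlorhexidine PBI divided by the test-agent PBI.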

[2] = test system: Actinomyces viscosus; test: Plaque bactericidal index against Actinomyces viscosus M-100 measured as chlorohexidine coefficient; assay type: functional; method in brief: as §1
[3] = test system: Streptococcus sobrinus; test: Minimal bactericidal concentration against Streptococcus sobrinus 6715-13; assay type: functional
Method in brief: (§2)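 Plaques were grown on standardized ceramic hydroxylapatite plates and immersed once in agent for 30 min. They were rinsed with sterile distilled water, moved to fresh broth and incubated anaerobically at 37 °C. Kill meant no further culture acid production, no turbidity change, and no growth when 48-h post-treatment plaque samples were subcultured. Tests were run in duplicate.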

[4] = test system: Streptococcus sobrinus; test: Plaque bactericidal index against Streptococcus sobrinus 6715-13 measured as chlorohexidine coefficient; assay type: functional; method in brief: as §1
[5] = test system: Streptococcus sobrinus; test: Chlorohexidine coefficient for Streptococcus sobrinus 6715-13; assay type: functional; method in brief: as §1
[6] = test system: Actinomyces viscosus; test: Chlorohexidine coefficient for Actinomyces viscosus 8A06; assay type: functional; method in brief: as §1
[7] = test system: Actinomyces viscosus; test: Chlorohexidine coefficient for Actinomyces viscosus M-626; assay type: functional; method in brief: as §1
[8] = test system: Actinomyces viscosus; test: Chlorohexidine coefficient for Actinomyces viscosus T14V; assay type: functional; method in brief: as §1
[9] = test system: Actinomyces viscosus; test: Plaque bactericidal index against Actinomyces viscosus 8A06; assay type: functional; method in brief: as §1
[10] = test system: Actinomyces viscosus; test: Plaque bactericidal index against Actinomyces viscosus M-100; assay type: functional; method in brief: as §1
[11] = test system: Actinomyces viscosus; test: Plaque bactericidal index against Actinomyces viscosus 626; assay type: functional; method in brief: as §1
[12] = test system: Actinomyces naeslundii; test: Chlorohexidine coefficient for Actinomyces naeslundii 631; assay type: functional; method in brief: as §1
[13] = test system: Actinomyces naeslundii; test: Chlorohexidine coefficient for Actinomyces naeslundii B74; assay type: functional; method in brief: as §1
[14] = test system: Actinomyces naeslundii; test: Chlorohexidine coefficient for Actinomyces naeslundii N/3; assay type: functional; method in brief: as §1
[15] = test system: Actinomyces naeslundii; test: Chlorohexidine coefficient for Actinomyces naeslundii N/9; assay type: functional; method in brief: as §1
[16] = test system: Actinomyces naeslundii; test: Plaque bactericidal index against Actinomyces naeslundii 631; assay type: functional; method in brief: as §1
[17] = test system: Actinomyces naeslundii; test: Plaque bactericidal index against Actinomyces naeslundii N/9; assay type: functional; method in brief: as §1
[18] = test system: Actinomyces naeslundii; test: Plaque bactericidal index against Actinomyces naeslundii B74; assay type: functional; method in brief: as §1
[19] = test system: Streptococcus sanguinis; test: Chlorohexidine coefficient for Streptococcus sanguis ATCC 10558; assay type: functional; method in brief: as §1
[20] = test system: Streptococcus mitis; test: Chlorohexidine coefficient for Streptococcus mitis 176-A1; assay type: functional; method in brief: as §1
[21] = test system: Streptococcus mitis; test: Chlorohexidine coefficient for Streptococcus mitis 90557; assay type: functional; method in brief: as §1
[22] = test system: Streptococcus mitis; test: Plaque bactericidal index against Streptococcus mitis 176-A1; assay type: functional; method in brief: as §1
[23] = test system: Streptococcus mitis; test: Plaque bactericidal index against Streptococcus mitis 90557; assay type: functional; method in brief: as §1
[24] = test system: Streptococcus sanguinis; test: Chlorohexidine coefficient for Streptococcus sanguis H7P; assay type: functional
Method in brief: (§3)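 Plaques were grown on standardized ceramic hydroxylapatite plates and treated once daily for 2 min with varying concentrations until kill. They were then rinsed in sterile water and incubated in fresh broth at 37 °C anaerobically. Kill meant no acid production, no turbidity change, and no regrowth of 48-h post-treatment subcultures. Tests were run in duplicate. PBI = concn (mM) × min × days to kill; CC = chlorhexidine PBI ÷ test PBI.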

[25] = test system: Streptococcus sanguinis; test: Plaque bactericidal index against Streptococcus sanguis ATCC 10558; assay type: functional; method in brief: as §1
[26] = test system: Streptococcus sanguinis; test: Plaque bactericidal index against Streptococcus sanguis H7P; assay type: functional; method in brief: as §3
[27] = test system: Streptococcus sobrinus; test: Chlorohexidine coefficient for Streptococcus sobrinus SL-1; assay type: functional; method in brief: as §1
[28] = test system: Streptococcus sobrinus; test: Plaque bactericidal index against Streptococcus sobrinus 6715-13; assay type: functional; method in brief: as §1
[29] = test system: Streptococcus sobrinus; test: Plaque bactericidal index against Streptococcus sobrinus SL-1; assay type: functional; method in brief: as §1
[30] = test system: Streptococcus mutans; test: Chlorohexidine coefficient for Streptococcus mutans FA-1; assay type: functional; method in brief: as §1
[31] = test system: Streptococcus mutans; test: Chlorohexidine coefficient for Streptococcus mutans GR-5; assay type: functional; method in brief: as §1
[32] = test system: Streptococcus mutans; test: Chlorohexidine coefficient for Streptococcus mutans IB1600; assay type: functional; method in brief: as §1
[33] = test system: Streptococcus mutans; test: Chlorohexidine coefficient for Streptococcus mutans OMZ-61; assay type: functional; method in brief: as §1
[34] = test system: Streptococcus mutans; test: Plaque bactericidal index against Streptococcus mutans FA-1; assay type: functional; method in brief: as §1
[35] = test system: Streptococcus mutans; test: Plaque bactericidal index against Streptococcus mutans GR-5; assay type: functional; method in brief: as §1
[36] = test system: Streptococcus mutans; test: Plaque bactericidal index against Streptococcus mutans IB1600; assay type: functional; method in brief: as §1
[37] = test system: Streptococcus mutans; test: Plaque bactericidal index against Streptococcus mutans OMZ-61; assay type: functional; method in brief: as §3
[38] = test system: Actinomyces naeslundii; test: Plaque bactericidal index against Actinomyces naeslundii N/3; assay type: functional; method in brief: as §1
[39] = test system: Streptococcus sobrinus; test: Minimal bactericidal concentration against Streptococcus sobrinus 6715-13.; assay type: functional; method in brief: as §2
[40] = test system: Actinomyces viscosus; test: Plaque bactericidal index against Actinomyces viscosus M-100 measured as chlorohexidine coefficient; d=Not bactericidal at highest concentration tested (0.2% w/v, 2min, 5 days); assay type: functional, organism-based; method in brief: as §1
[41] = test system: Streptococcus sobrinus; test: Plaque bactericidal index against Streptococcus sobrinus 6715-13 measured as chlorohexidine coefficient; d=Not bactericidal at highest concentration tested (0.2% w/v, 2min, 5 days); assay type: functional, organism-based; method in brief: as §1

Br.CCCCCCCCCN=c1ccn(CCCCCCC)cc1
CC [1]: 1.9
PBI [2]: 10
MBC [3]: 1250 µM
PBI [4]: 10
CC [5]: 2.5

Br.CCCCCCCCN=c1ccn(CCCCCCC)cc1
CC [1]: 2.5
PBI [2]: 7.8
MBC [3]: 1300 µM
PBI [4]: 7.8
CC [5]: 3.3

CCCCCCCCCn1ccc(=NCCCCCCC)cc1.Cl
CC [1]: 1.7
PBI [2]: 11.3
MBC [3]: 1410 µM
PBI [4]: 8.5
CC [5]: 3

Br.CCCCCCCCN=c1ccn(CCCCCC)cc1
CC [1]: 1.4
PBI [2]: 13.5
MBC [3]: 1350 µM
PBI [4]: 10.8
CC [5]: 2.4

CCCCCCCCCN=c1ccn(CCCCCC)cc1.Cl
CC [1]: 6.6
PBI [2]: 2.9
MBC [3]: 290 µM
PBI [4]: 2.9
CC [5]: 8.8

CCCCCCCCCCN=c1ccn(CCCCC)cc1.Cl
CC [1]: 3.2
PBI [2]: 5.9
MBC [3]: 290 µM
PBI [4]: 3
CC [5]: 8.5

CCCCCCCCN=c1ccn(CCCCCCCC)cc1.Cl [PIRTENIDINE HYDROCHLORIDE]
CC [6]: 4.6
CC [1]: 6.9
CC [7]: 13.7
CC [8]: 13.7
PBI [9]: 4.2
PBI [10]: 2.8
PBI [2]: 2.8
PBI [11]: 1.4
CC [12]: 6.9
CC [13]: 13.7
CC [14]: 13.7
CC [15]: 13.7
PBI [16]: 2.8
PBI [17]: 1.4
PBI [18]: 1.4
CC [19]: 6.4
CC [20]: 1.6
CC [21]: 6.4
PBI [22]: 20
PBI [23]: 5
CC [24]: 3.2
PBI [25]: 5
PBI [26]: 10
CC [27]: 9.1
PBI [28]: 2.8
PBI [29]: 2.8
CC [30]: 18.3
CC [31]: 18.3
CC [32]: 18.3
CC [33]: 18.3
PBI [34]: 1.4
PBI [35]: 1.4
PBI [36]: 1.4
PBI [37]: 1.4
MBC [3]: 280 µM
PBI [4]: 2.8
CC [5]: 9.1
PBI [38]: 1.4

N=C(NCCCCCCNC(=N)NC(=N)Nc1ccc(Cl)cc1)NC(=N)Nc1ccc(Cl)cc1 [CHLORHEXIDINE]
PBI [2]: 19.2
MBC [3]: 3200 µM (≈ 1620 µg/mL)
PBI [4]: 25.6

CCCCCCCn1ccc(=NCCCCCC)cc1.Cl
CC [1]: 3
PBI [2]: 6.4
MBC [39]: 1600 µM
PBI [4]: 12.8
CC [5]: 2

CCCCCCCCN=c1ccn(Cc2ccc(Cl)cc2)cc1.Cl
CC [1]: 3.6
PBI [2]: 5.4
MBC [3]: 270 µM
PBI [4]: 10.9
CC [5]: 2.3

CCCCCCCCCCCCN=c1ccn(Cc2ccccc2)cc1.Cl
CC [1]: 1.9
PBI [2]: 10.3
MBC [3]: 1290 µM
PBI [4]: 15.4
CC [5]: 1.7

CCCCCCCCN=c1ccn(CCCCCCCCCCn2ccc(=NCCCCCCCC)cc2)cc1 [OCTENIDINE]
CC [1]: 1
PBI [2]: 19.2
MBC [3]: 3200 µM (≈ 1760 µg/mL)
PBI [4]: 25.6
CC [5]: 1

Br.CCCCCCCCn1ccc(=NCC(CC)CCCC)cc1 (centres undefined)
CC [1]: 1.9
PBI [2]: 10
MBC [3]: 1250 µM
PBI [4]: 10
CC [5]: 2.5

CCCCCCN=c1ccn(CCCCCC)cc1
PBI [40]: Not bactericidal
MBC [3]: 1580 µM (≈ 415 µg/mL)
PBI [41]: Not bactericidal

— ChEMBL document CHEMBL1123990, “The in vitro dental plaque inhibitory properties of a series of N-[1-alkyl-4(1H)-pyridinylidene]alkylamines” (1988)
